Laboratory results: ChEMBL document CHEMBL4138048, “Synthesis of substituted 2H-benzo[e]indazole-9-carboxylate as a potent antihyperglycemic agent that may act through IRS-1, Akt and GSK-3β pathways” (Medchemcomm, 2017)
The source made the active and inactive calls. No cut-off for these calls is given here.

Test system: L6
Experiment: Stimulation of [3H]2-deoxyglucose uptake in rat L6 cells at 10 uM incubated for 16 hrs by scintillation counting method
Format: functional, cell-based
How it was run: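 L6 myotubes incubated with the compound […]; insulin at 100 nM for 20 min served as the positive control. Uptake of ³H-2-deoxyglucose measured and expressed as fold stimulation relative to the control condition.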

COC(=O)c1c(S(C)(=O)=O)cc(-c2ccc(F)cc2)c2c1-c1cn(-c3ccccc3)nc1CC2
Activity: inactive
